Reference: ChEMBL document CHEMBL1212799 (2010)
Converted amounts (≈) assume the structure as drawn.

Assays:
Pseudomonas aeruginosa [1] = assay: Antibacterial activity against Pseudomonas aeruginosa isolate 1030 assessed as reduction of bacterial count at 8 ug/ml within 6 hrs in vitro pharmacodynamic model; type: functional
Klebsiella pneumoniae [2] = assay: fT>MIC in Klebsiella pneumoniae isolate 375 at 2 gram for every 8 hrs administered as 3 hrs infusion measured over 8-16 hrs in in vitro pharmcodynamic model; type: functional
Pseudomonas aeruginosa [3] = assay: Antibacterial activity against Pseudomonas aeruginosa isolate 896 assessed as reduction of bacterial count at 16 ug/ml within 6 hrs in vitro pharmacodynamic model; type: functional
Klebsiella pneumoniae [4] = assay: fT>MIC in Klebsiella pneumoniae isolate 360 at 2 gram for every 8 hrs administered as 3 hrs infusion measured over 0-8 hrs in in vitro pharmcodynamic model; type: functional
How it was run: (§1)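 Samples assayed by HPLC (linear 0.25–40 µg/ml). Time free drug stayed above the modal triplicate broth-microdilution MIC (CLSI) calculated for each 8-h interval.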

Klebsiella pneumoniae [5] = assay: fT>MIC in Klebsiella pneumoniae isolate 375 at 2 gram for every 8 hrs administered as 3 hrs infusion measured over 0-8 hrs in in vitro pharmcodynamic model; type: functional
Pseudomonas aeruginosa [6] = assay: fT>MIC in Pseudomonas aeruginosa isolate 762 at 2 gram for every 8 hrs administered as 3 hrs infusion measured over 8-16 hrs in in vitro pharmcodynamic model; type: functional
Pseudomonas aeruginosa [7] = assay: fT>MIC in Pseudomonas aeruginosa isolate 1038 at 2 gram for every 8 hrs administered as 3 hrs infusion measured over 8-16 hrs in in vitro pharmcodynamic model; type: functional
Pseudomonas aeruginosa [8] = assay: fT>MIC in Pseudomonas aeruginosa isolate 762 at 2 gram for every 8 hrs administered as 3 hrs infusion measured over 16-24 hrs in in vitro pharmcodynamic model; type: functional
Klebsiella pneumoniae [9] = assay: fT>MIC in Klebsiella pneumoniae isolate 354 at 2 gram for every 8 hrs administered as 3 hrs infusion over 24 hrs in in vitro pharmcodynamic model; type: functional; how it was run: as §1
Pseudomonas aeruginosa [10] = assay: fT>MIC in Pseudomonas aeruginosa isolate 1030 at 2 gram for every 8 hrs administered as 3 hrs infusion over 24 hrs in in vitro pharmcodynamic model; type: functional
Pseudomonas aeruginosa [11] = assay: fT>MIC in Pseudomonas aeruginosa isolate 762 at 2 gram for every 8 hrs administered as 3 hrs infusion over 24 hrs in in vitro pharmcodynamic model; type: functional
Pseudomonas aeruginosa [12] = assay: fT>MIC in Pseudomonas aeruginosa isolate 1038 at 2 gram for every 8 hrs administered as 3 hrs infusion measured over 16-24 hrs in in vitro pharmcodynamic model; type: functional
Klebsiella pneumoniae [13] = assay: fT>MIC in Klebsiella pneumoniae isolate 328A at 2 gram for every 8 hrs administered as 3 hrs infusion measured over 8-16 hrs in in vitro pharmcodynamic model; type: functional; how it was run: as §1
Klebsiella pneumoniae [14] = assay: fT>MIC in Klebsiella pneumoniae isolate 334 at 2 gram for every 8 hrs administered as 3 hrs infusion over 24 hrs in in vitro pharmcodynamic model; type: functional; how it was run: as §1
Pseudomonas aeruginosa [15] = assay: fT>MIC in Pseudomonas aeruginosa isolate 988 at 2 gram for every 8 hrs administered as 3 hrs infusion over 24 hrs in in vitro pharmcodynamic model; type: functional
Klebsiella pneumoniae [16] = assay: fT>MIC in Klebsiella pneumoniae isolate 360 at 2 gram for every 8 hrs administered as 3 hrs infusion measured over 16-24 hrs in in vitro pharmcodynamic model; type: functional; how it was run: as §1
Pseudomonas aeruginosa [17] = assay: Antibacterial activity against Pseudomonas aeruginosa isolate 1177 assessed as reduction of bacterial count at 8 ug/ml within 6 hrs in vitro pharmacodynamic model; type: functional
Klebsiella pneumoniae [18] = assay: Antibacterial activity against Klebsiella pneumoniae isolate 360 assessed as reduction of bacterial count at 16 ug/ml within 6 hrs in vitro pharmacodynamic model; type: functional
Klebsiella pneumoniae [19] = assay: Antibacterial activity against Klebsiella pneumoniae isolate 361 in vitro pharmacodynamic model; type: functional
How it was run: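 Inoculum 10^6 CFU/ml; dosing began 0.5 h after inoculation. Two treated models plus one untreated control per isolate; blood-agar counts; change in log10 CFU/ml over 24 h (detection limit 10^1); drug levels checked by HPLC.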

Klebsiella pneumoniae [20] = assay: fT>MIC in Klebsiella pneumoniae isolate 351 at 2 gram for every 8 hrs administered as 3 hrs infusion measured over 16-24 hrs in in vitro pharmcodynamic model; type: functional; how it was run: as §1
Klebsiella pneumoniae [21] = assay: Antibacterial activity against Klebsiella pneumoniae isolate 353 assessed as reduction of bacterial count at 16 ug/ml within 6 hrs in vitro pharmacodynamic model; type: functional, isoalte 353
Pseudomonas aeruginosa [22] = assay: fT>MIC in Pseudomonas aeruginosa isolate 1177 at 2 gram for every 8 hrs administered as 3 hrs infusion measured over 16-24 hrs in in vitro pharmcodynamic model; type: functional
Klebsiella pneumoniae [23] = assay: Antibacterial activity against Klebsiella pneumoniae isolate 328A assessed as reduction of bacterial count at 8 ug/ml within 6 hrs in vitro pharmacodynamic model; type: functional
Klebsiella pneumoniae [24] = assay: fT>MIC in Klebsiella pneumoniae isolate 368 at 2 gram for every 8 hrs administered as 3 hrs infusion over 24 hrs in in vitro pharmcodynamic model; type: functional
Pseudomonas aeruginosa [25] = assay: fT>MIC in Pseudomonas aeruginosa isolate 1030 at 2 gram for every 8 hrs administered as 3 hrs infusion measured over 8-16 hrs in in vitro pharmcodynamic model; type: functional
Klebsiella pneumoniae [26] = assay: fT>MIC in Klebsiella pneumoniae isolate 361 at 2 gram for every 8 hrs administered as 3 hrs infusion measured over 8-16 hrs in in vitro pharmcodynamic model; type: functional; how it was run: as §1
Pseudomonas aeruginosa [27] = assay: fT>MIC in Pseudomonas aeruginosa isolate 762 at 2 gram for every 8 hrs administered as 3 hrs infusion measured over 0-8 hrs in in vitro pharmcodynamic model; type: functional
Klebsiella pneumoniae [28] = assay: fT>MIC in Klebsiella pneumoniae isolate 360 at 2 gram for every 8 hrs administered as 3 hrs infusion measured over 8-16 hrs in in vitro pharmcodynamic model; type: functional; how it was run: as §1
Klebsiella pneumoniae [29] = assay: fT>MIC in Klebsiella pneumoniae isolate 360 at 2 gram for every 8 hrs administered as 3 hrs infusion over 24 hrs in in vitro pharmcodynamic model; type: functional; how it was run: as §1
Klebsiella pneumoniae [30] = assay: fT>MIC in Klebsiella pneumoniae isolate 354 at 2 gram for every 8 hrs administered as 3 hrs infusion measured over 16-24 hrs in in vitro pharmcodynamic model; type: functional; how it was run: as §1
Pseudomonas aeruginosa [31] = assay: Antibacterial activity against Pseudomonas aeruginosa isolate 1030 in vitro pharmacodynamic model; type: functional
How it was run: (§2)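 Simulated peak 38.4 µg/ml, trough 3.04 µg/ml. CAMHB at 37°C, 10^6 CFU/ml from overnight culture, drug started at 0.5 h. Two treated models plus one growth control. Change in log10 CFU/ml over 24 h on blood agar. Detection limit 10^1 CFU/ml.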

Klebsiella pneumoniae [32] = assay: fT>MIC in Klebsiella pneumoniae isolate 377 at 2 gram for every 8 hrs administered as 3 hrs infusion measured over 0-8 hrs in in vitro pharmcodynamic model; type: functional
Klebsiella pneumoniae [33] = assay: Antibacterial activity against Klebsiella pneumoniae isolate 361 assessed as reduction of bacterial count at 64 ug/ml within 6 hrs in vitro pharmacodynamic model; type: functional
Klebsiella pneumoniae [34] = assay: fT>MIC in Klebsiella pneumoniae isolate 368 at 2 gram for every 8 hrs administered as 3 hrs infusion measured over 16-24 hrs in in vitro pharmcodynamic model; type: functional
Pseudomonas aeruginosa [35] = assay: fT>MIC in Pseudomonas aeruginosa isolate 1177 at 2 gram for every 8 hrs administered as 3 hrs infusion measured over 8-16 hrs in in vitro pharmcodynamic model; type: functional
Klebsiella pneumoniae [36] = assay: fT>MIC in Klebsiella pneumoniae isolate 368 at 2 gram for every 8 hrs administered as 3 hrs infusion measured over 8-16 hrs in in vitro pharmcodynamic model; type: functional
Klebsiella pneumoniae [37] = assay: Antibacterial activity against Klebsiella pneumoniae isolate 377 in vitro pharmacodynamic model; type: functional; how it was run: as §2
Klebsiella pneumoniae [38] = assay: Antibacterial activity against Klebsiella pneumoniae isolate 375 assessed as reduction of bacterial count at 32 ug/ml within 6 hrs in vitro pharmacodynamic model; type: functional
Klebsiella pneumoniae [39] = assay: Antibacterial activity against Klebsiella pneumoniae isolate 375 in vitro pharmacodynamic model; type: functional; how it was run: as §2

C[C@@H](O)[C@H]1C(=O)N2C(C(=O)O)=C(S[C@@H]3CN[C@H](C(=O)N(C)C)C3)[C@H](C)[C@H]12 [MEROPENEM]
log10cfu (Pseudomonas aeruginosa [1]): >=3
fT>MIC (Klebsiella pneumoniae [2]): 0%
log10cfu (Pseudomonas aeruginosa [3]): >=3
fT>MIC (Klebsiella pneumoniae [4]): 0%
fT>MIC (Klebsiella pneumoniae [5]): 0%
fT>MIC (Pseudomonas aeruginosa [6]): 63%
fT>MIC (Pseudomonas aeruginosa [7]): 100%
fT>MIC (Pseudomonas aeruginosa [8]): 56%
fT>MIC (Klebsiella pneumoniae [9]): 69%
fT>MIC (Pseudomonas aeruginosa [10]): 69%
fT>MIC (Pseudomonas aeruginosa [11]): 47%
fT>MIC (Pseudomonas aeruginosa [12]): 82%
fT>MIC (Klebsiella pneumoniae [13]): 72%
fT>MIC (Klebsiella pneumoniae [14]): 16%
fT>MIC (Pseudomonas aeruginosa [15]): 47%
fT>MIC (Klebsiella pneumoniae [16]): 0%
log10cfu (Pseudomonas aeruginosa [17]): >=3
log10cfu (Klebsiella pneumoniae [18]): >3
MIC (Klebsiella pneumoniae [19]): 64 µg/mL (≈ 167 µM)
fT>MIC (Klebsiella pneumoniae [20]): 50%
log10cfu (Klebsiella pneumoniae [21]): >3
fT>MIC (Pseudomonas aeruginosa [22]): 78%
log10cfu (Klebsiella pneumoniae [23]): >3
fT>MIC (Klebsiella pneumoniae [24]): 16%
fT>MIC (Pseudomonas aeruginosa [25]): 78%
fT>MIC (Klebsiella pneumoniae [26]): 0%
fT>MIC (Pseudomonas aeruginosa [27]): 50%
fT>MIC (Klebsiella pneumoniae [28]): 0%
fT>MIC (Klebsiella pneumoniae [29]): 47%
fT>MIC (Klebsiella pneumoniae [30]): 3%
MIC (Pseudomonas aeruginosa [31]): 8 µg/mL (≈ 20.9 µM)
fT>MIC (Klebsiella pneumoniae [32]): 100%
log10cfu (Klebsiella pneumoniae [33]): >3
fT>MIC (Klebsiella pneumoniae [34]): 0%
fT>MIC (Pseudomonas aeruginosa [35]): 78%
fT>MIC (Klebsiella pneumoniae [36]): 0%
MIC (Klebsiella pneumoniae [37]): 2 µg/mL (≈ 5.22 µM)
log10cfu (Klebsiella pneumoniae [38]): >3
MIC (Klebsiella pneumoniae [39]): 32 µg/mL (≈ 83.4 µM)
